Reference: ChEMBL document CHEMBL1782030, “Polyethylene glycol-based homologated ligands for nicotinic acetylcholine receptors” (Bioorg Med Chem, 2008)

assay: Displacement of [3H]epibatidine from nAChR in rat cerebral cortex; format: tissue-based
In short: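 Rat cerebral cortex membranes used as receptor source; competition binding against the radioligand [3H]epibatidine. Ki values given as mean ± SEM of three experiments, each run in triplicate.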

Compound	Ki [µM]
COCC#Cc1cncc(OC[C@@H]2CCCN2C)c1	0.0047
COC(=O)N1CC[N+](C)(C)CC1	0.67
COCCOCC#Cc1cncc(OC[C@@H]2CCCN2C)c1	0.015
COCCOCCOCCOCCOCCOCCOCC#Cc1cncc(OC[C@@H]2CCCN2C)c1	0.063
COCCOCCOCCOCCOCCOCC#Cc1cncc(OC[C@@H]2CCCN2C)c1	0.04
COCCOCCOCCOCCOCCOC(=O)N1CC[N+](C)(C)CC1	38
CN1CCC[C@H]1COc1cncc(C#CCO)c1	0.0031
COCCOCCOCCOCC#Cc1cncc(OC[C@@H]2CCCN2C)c1	0.015
COCCOCCOCCOCCOC(=O)NCC[N+](C)(C)C	150
COCCOCCOCCOC(=O)NCC[N+](C)(C)C	70
COCCOC(=O)N1CC[N+](C)(C)CC1	3
COCCOCCOCC#Cc1cncc(OC[C@@H]2CCCN2C)c1	0.0075
CC(=O)N1CC[N+](C)(C)CC1 [ACETYLDIMETHYLPIPERAZINIUM IODIDE]	3.6
COCCOCCOC(=O)NCC[N+](C)(C)C	32
COCCOCCOCCOCCOCCOC(=O)NCC[N+](C)(C)C	190
COCCOC(=O)NCC[N+](C)(C)C	54
COCCOCCOC(=O)N1CC[N+](C)(C)CC1	8.2
COC(=O)NCC[N+](C)(C)C	14
COCCOCCOCCOCCOCC#Cc1cncc(OC[C@@H]2CCCN2C)c1	0.03
COCCOCCOCCOCCOCCOCCOC(=O)N1CC[N+](C)(C)CC1	19
COCCOCCOCCOCCOC(=O)N1CC[N+](C)(C)CC1	26
COCCOCCOCCOCCOCCOCCOC(=O)NCC[N+](C)(C)C	30
COCCOCCOCCOC(=O)N1CC[N+](C)(C)CC1	48
